Results: ChEMBL document CHEMBL4406918, “Inhibitory Effects of Multivalent Polypeptides on the Proliferation and Metastasis of Breast Cancer Cells” (ACS Med Chem Lett, 2019)
The source made the active and inactive calls. No cut-off for these calls is given here.

Columns and labels:
[1] = system: 4T1; experiment: Antiinvasive activity in mouse 4T1 cells assessed as cell invasion rate at 10^-5 mM incubated for 24 hrs by crystal violet staining based matrigel invasion assay relative to control; settings: 4T1, 24 h
[2] = system: 4T1; experiment: Induction of apoptosis in mouse 4T1 cells assessed as viable cells at 10^-3 mM incubated for 24 hrs by Annexin V-FITC/PI based FACS analysis (reference value: 92.2%); assay type: functional; settings: 4T1, 24 h, read-out: Activity
[3] = system: 4T1; experiment: Induction of cell death in mouse 4T1 cells incubated for 24 hrs by PI staining based inverted microscopic method; assay type: functional
Outline: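 Live–dead staining of 4T1 cells after 24 h exposure to 0.4 mM, read by PI staining. A 0.8 mM level was also examined.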

[4] = system: 4T1; experiment: Inhibition of cell migration in mouse 4T1 cells assessed as migration frequency at 10^-5 mM incubated for 24 hrs by crystal violet staining based transwell assay relative to control; assay type: functional; parameters: scale not given: the % may be the effect or the level left
Outline: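 Transwell migration assay on 4T1 cells after 24 h treatment. Rate was quantified from cell numbers on the underside of the porous membrane. Mean ± SD, n = 3.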

[5] = system: 4T1; experiment: Induction of cell cycle arrest in mouse 4T1 cells assessed as accumulation at G2/M phase at 10^-3 mM incubated for 24 hrs by PI staining based flow cytometric analysis (reference value: 19.82%); assay type: functional
[6] = system: Erythrocyte; experiment: Hemolytic activity in BALB/c mouse RBC at 3.2 mM incubated for 2 hrs by UV-Vis spectrophotometric analysis; assay type: ADME, cell-based; settings: 3200 µM
Outline: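 Hemolysis assay on red blood cells with dendrimers up to 3.2 mM. Result is expressed as hemolysis rate, with under 5% taken as acceptable.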

[7] = system: 4T1; experiment: Inhibition of metastasis in mouse 4T1 cells assessed as formation of pseudopods at 10^-5 mM incubated for 24 hrs by SEM analysis; assay type: functional, cell-based
Outline: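 4T1 cells treated 24 h, then imaged by scanning electron microscopy for pseudopod formation. Dendrimers were tested at 0.2 mM and the reference at 10–5 mM.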

[8] = system: 4T1; experiment: Inhibition of cell migration in mouse 4T1 cells assessed as wound closure rate at 10^-5 mM measured up to 36 hrs by inverted optical microscopic method based wound healing assay (reference value: 82%); assay type: functional; parameters: scale not given: the % may be the effect or the level left; settings: at 10 nM
[9] = system: 4T1; experiment: Antitumour activity against mouse 4T1 cells xenografted in BALB/c mouse assessed as increase in cytotoxic tumor cell death at 10 mg/kg administered intratumorally and measured after 24 days by H and E staining based inverted optical microscopic method; assay type: functional, organism-based
Outline: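 BALB/c mice bearing subcutaneous 4T1 tumours received 6 doses at 10 mg/kg body weight, matched for YSL monomer molar amount, with saline as control. Tumour sections were stained for H&E, CD31, Ki-67 and TUNEL. n = 5.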

[10] = system: 4T1; experiment: Induction of apoptosis in mouse 4T1 cells assessed as necrotic cells at 10^-3 mM incubated for 24 hrs by Annexin V-FITC/PI based FACS analysis (reference value: 0.47%); assay type: functional
[11] = system: 4T1; experiment: Induction of apoptosis in mouse 4T1 cells assessed as early apoptotic cells at 10^-3 mM incubated for 24 hrs by Annexin V-FITC/PI based FACS analysis (reference value: 0.76%); assay type: functional
[12] = system: 4T1; experiment: Induction of cell cycle arrest in mouse 4T1 cells assessed as accumulation at G0/G1 phase at 10^-3 mM incubated for 24 hrs by PI staining based flow cytometric analysis (reference value: 37.78%); assay type: functional
[13] = system: 4T1; experiment: Induction of cell cycle arrest in mouse 4T1 cells assessed as accumulation at S phase at 10^-3 mM incubated for 24 hrs by PI staining based flow cytometric analysis (Rvb =42.35%); assay type: functional; settings: at 0.001 mM
[14] = system: 4T1; experiment: Induction of apoptosis in mouse 4T1 cells assessed as late apoptotic cells at 10^-3 mM incubated for 24 hrs by Annexin V-FITC/PI based FACS analysis (reference value: 6.62%); assay type: functional
[15] = system: 4T1; experiment: Inhibition of metastasis in mouse 4T1 cells assessed as disruption in F-actin arrangement at 10^-5 mM incubated for 24 hrs by Hoechst 33342 staining based confocal laser scanning microscopic method; assay type: functional, cell-based
Outline: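 After 24 h treatment, 4T1 cells were stained with Alexa Fluor 488 phalloidin for F-actin and Hoechst 33342 for nuclei, then imaged by fluorescence microscopy to assess cytoskeleton and cell morphology.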

[16] = system: 4T1; experiment: Antiproliferative activity against mouse 4T1 cells incubated for 24 hrs by MTT assay; assay type: functional, cell-based; settings: 4T1, 24 h
Outline: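 MTT viability assay on 4T1 cells after 24 h treatment. Concentrations included 0.1 mM and 0.2 mM, and IC50 was taken from the viability curve. Mean ± SD, n = 6.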

- IC50 [16]: 1000 nM
Compound: CC(=O)O[C@H]1C(=O)[C@@]2(C)[C@H]([C@H](OC(=O)c3ccccc3)[C@]3(O)C[C@H](OC(=O)[C@H](O)[C@@H](NC(=O)c4ccccc4)c4ccccc4)C(C)=C1C3(C)C)[C@]1(OC(C)=O)CO[C@@H]1C[C@@H]2O [PACLITAXEL]
- invasion rate at 0.01 µM [1]: 34%
- viability at 1 µM [2]: 61.7%
- Activity [3]: Dose-dependent effect
- Activity [4]: 30%
- Activity [5]: 13.02%
- Activity [6]: Non-Toxic
- inhibition [7]: inactive
- Activity [8]: 43%
- Activity [9]: Active
- Activity [10]: 0.62%
- Activity [11]: 0.77%
- Activity [12]: 42.35%
- Activity [13]: 44.64%
- Activity [14]: 36.9%
- inhibition [15]: Active
